Reference: ChEMBL document CHEMBL5058577, “EUbOPEN Chemogenomics Library 2 (Multiplex)” (2022)

Tested on: HEK-293T
Assay: Multiplex assay against HEK293T
Format: toxicity, cell-based
Conditions: human
Summary of the method: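 Phenotypes for tubulin, mitochondrial mass and membrane permeability are expressed as per cents of healthy-nucleus cells. Cells were stained live at seeding with Hoechst33342, BioTracker Green Microtubule Cytoskeleton Dye, MitoTracker Red and Annexin V Alexa Fluor 680, then imaged after compound addition on a CQ1 microscope at 37°C and 5% CO2. Machine-learning gating in CellPathfinder separated Hoechst high-intensity objects from normal cells, divided normal cells by nuclear state (healthy, pyknosed, fragmented) and divided pyknosed cells into mitotic or apoptotic.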

[1] = 12 h, 1 µM, compound concentration 1 uM, replicate 1
[2] = 12 h, 1 µM, compound concentration 1 uM, replicate 2
[3] = 12 h, 10 µM, compound concentration 10 uM, replicate 1
[4] = 12 h, 10 µM, compound concentration 10 uM, replicate 2
[5] = 24 h, 1 µM, compound concentration 1 uM, replicate 1
[6] = 24 h, 1 µM, compound concentration 1 uM, replicate 2
[7] = 24 h, 10 µM, compound concentration 10 uM, replicate 1
[8] = 24 h, 10 µM, compound concentration 10 uM, replicate 2
[9] = 48 h, 1 µM, compound concentration 1 uM, replicate 1
[10] = 48 h, 1 µM, compound concentration 1 uM, replicate 2
[11] = 48 h, 10 µM, compound concentration 10 uM, replicate 1
[12] = 48 h, 10 µM, compound concentration 10 uM, replicate 2

Compound: Cc1cccc(NC(=O)CN2CCC(c3ccccn3)CC2)c1.Cl.Cl
- Population Apoptotic (%) [1]: 34%
- Population Fragmented Nuclei (%) [1]: 7%
- Population Healthy Nuclei (%) [1]: 76%
- Population Hoechst High Intensity Objects (%) [1]: 5%
- Population Membrane Permeable-Phenotype (%) [1]: 0%
- Population Mitochondria Different-Phenotype (%) [1]: 54%
- Population Mitotic Cells (%) [1]: 65%
- Population Normal (%) [1]: 94%
- Population Pyknosed Nuclei (%) [1]: 15%
- Population Tubulin-Different-Phenotype (%) [1]: 33%
- Total Cell Count [1]: 348
- Population Apoptotic (%) [2]: 46%
- Population Fragmented Nuclei (%) [2]: 5%
- Population Healthy Nuclei (%) [2]: 82%
- Population Hoechst High Intensity Objects (%) [2]: 3%
- Population Mitotic Cells (%) [2]: 53%
- Population Normal (%) [2]: 96%
- Population Pyknosed Nuclei (%) [2]: 11%
- Population Tubulin-Different-Phenotype (%) [2]: 22%
- Total Cell Count [2]: 277
- Population Apoptotic (%) [3]: 61%
- Population Fragmented Nuclei (%) [3]: 6%
- Population Healthy Nuclei (%) [3]: 71%
- Population Hoechst High Intensity Objects (%) [3]: 9%
- Population Membrane Permeable-Phenotype (%) [3]: 0%
- Population Mitochondria Different-Phenotype (%) [3]: 63%
- Population Mitotic Cells (%) [3]: 38%
- Population Normal (%) [3]: 90%
- Population Pyknosed Nuclei (%) [3]: 21%
- Population Tubulin-Different-Phenotype (%) [3]: 50%
- Total Cell Count [3]: 291
- Population Apoptotic (%) [4]: 43%
- Population Fragmented Nuclei (%) [4]: 10%
- Population Healthy Nuclei (%) [4]: 70%
- Population Hoechst High Intensity Objects (%) [4]: 14%
- Population Mitochondria Different-Phenotype (%) [4]: 79%
- Population Mitotic Cells (%) [4]: 56%
- Population Normal (%) [4]: 85%
- Population Pyknosed Nuclei (%) [4]: 18%
- Population Tubulin-Different-Phenotype (%) [4]: 35%
- Total Cell Count [4]: 273
- Population Apoptotic (%) [5]: 32%
- Population Fragmented Nuclei (%) [5]: 8%
- Population Healthy Nuclei (%) [5]: 81%
- Population Hoechst High Intensity Objects (%) [5]: 3%
- Population Membrane Permeable-Phenotype (%) [5]: 0%
- Population Mitochondria Different-Phenotype (%) [5]: 30%
- Population Mitotic Cells (%) [5]: 67%
- Population Normal (%) [5]: 96%
- Population Pyknosed Nuclei (%) [5]: 9%
- Population Tubulin-Different-Phenotype (%) [5]: 22%
- Total Cell Count [5]: 451
- Population Apoptotic (%) [6]: 45%
- Population Fragmented Nuclei (%) [6]: 10%
- Population Healthy Nuclei (%) [6]: 79%
- Population Hoechst High Intensity Objects (%) [6]: 4%
- Population Mitochondria Different-Phenotype (%) [6]: 44%
- Population Mitotic Cells (%) [6]: 54%
- Population Normal (%) [6]: 95%
- Population Pyknosed Nuclei (%) [6]: 10%
- Population Tubulin-Different-Phenotype (%) [6]: 18%
- Total Cell Count [6]: 339
- Population Apoptotic (%) [7]: 59%
- Population Fragmented Nuclei (%) [7]: 8%
- Population Healthy Nuclei (%) [7]: 74%
- Population Hoechst High Intensity Objects (%) [7]: 7%
- Population Membrane Permeable-Phenotype (%) [7]: 0%
- Population Mitochondria Different-Phenotype (%) [7]: 60%
- Population Mitotic Cells (%) [7]: 40%
- Population Normal (%) [7]: 92%
- Population Pyknosed Nuclei (%) [7]: 17%
- Population Tubulin-Different-Phenotype (%) [7]: 38%
- Total Cell Count [7]: 350
- Population Apoptotic (%) [8]: 50%
- Population Fragmented Nuclei (%) [8]: 11%
- Population Healthy Nuclei (%) [8]: 75%
- Population Mitochondria Different-Phenotype (%) [8]: 64%
- Population Mitotic Cells (%) [8]: 50%
- Population Pyknosed Nuclei (%) [8]: 13%
- Population Tubulin-Different-Phenotype (%) [8]: 26%
- Total Cell Count [8]: 348
- Population Apoptotic (%) [9]: 30%
- Population Fragmented Nuclei (%) [9]: 13%
- Population Healthy Nuclei (%) [9]: 76%
- Population Hoechst High Intensity Objects (%) [9]: 2%
- Population Membrane Permeable-Phenotype (%) [9]: 0%
- Population Mitochondria Different-Phenotype (%) [9]: 25%
- Population Mitotic Cells (%) [9]: 69%
- Population Normal (%) [9]: 97%
- Population Pyknosed Nuclei (%) [9]: 9%
- Population Tubulin-Different-Phenotype (%) [9]: 21%
- Total Cell Count [9]: 688
- Population Apoptotic (%) [10]: 46%
- Population Fragmented Nuclei (%) [10]: 8%
- Population Healthy Nuclei (%) [10]: 83%
- Population Hoechst High Intensity Objects (%) [10]: 4%
- Population Mitochondria Different-Phenotype (%) [10]: 24%
- Population Mitotic Cells (%) [10]: 53%
- Population Normal (%) [10]: 95%
- Population Pyknosed Nuclei (%) [10]: 8%
- Population Tubulin-Different-Phenotype (%) [10]: 13%
- Total Cell Count [10]: 524
- Population Apoptotic (%) [11]: 46%
- Population Fragmented Nuclei (%) [11]: 13%
- Population Healthy Nuclei (%) [11]: 75%
- Population Hoechst High Intensity Objects (%) [11]: 4%
- Population Membrane Permeable-Phenotype (%) [11]: 0%
- Population Mitochondria Different-Phenotype (%) [11]: 45%
- Population Mitotic Cells (%) [11]: 53%
- Population Normal (%) [11]: 95%
- Population Pyknosed Nuclei (%) [11]: 10%
- Population Tubulin-Different-Phenotype (%) [11]: 26%
- Total Cell Count [11]: 515
- Population Apoptotic (%) [12]: 48%
- Population Fragmented Nuclei (%) [12]: 16%
- Population Healthy Nuclei (%) [12]: 76%
- Population Hoechst High Intensity Objects (%) [12]: 2%
- Population Mitochondria Different-Phenotype (%) [12]: 37%
- Population Mitotic Cells (%) [12]: 51%
- Population Normal (%) [12]: 97%
- Population Pyknosed Nuclei (%) [12]: 7%
- Population Tubulin-Different-Phenotype (%) [12]: 20%
- Total Cell Count [12]: 544
